Series [1] is filed under the species Mus musculus. The experiment in a line: Binding affinity to PrPSc aggregates in mouse prion protein RML infected mouse ScN2a cells incubated for 8 mins followed by proteinase K digestion using FITC filter by fluorescence confocal microscopic method. Put shortly: (§1)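 N2a or ScN2a cells were grown on coverslips for 24 h, then fixed and permeabilized (4% formaldehyde/0.1% Triton X-100, 1 h, RT) and denatured with 6 M GdnHCl for 10 min. Where PK was used: 20 µg/mL for 15 min at 37 °C, stopped with PMSF. After NGS blocking, cells were stained with compound at 0.025% in 80% EtOH for 8 min at RT. Imaging was by confocal microscopy with a FITC filter.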

For series [2], the species on record is Mus musculus. As to the kind of experiment: Antiprion activity against mouse prion protein RML infected mouse ScN2a cells assessed as proteinase K-resistant PrPSc level at 10 uM incubated for 5 days followed by proteinase K digestion by Western blot method relative to control. In outline: (§2)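 RML-infected ScN2a cells were treated with 0.1, 1 and 10 μM for 5 days, with DMSO ≤0.1% final. Lysates (500 μg protein) were digested with 10 μg PK for 1 h at 37 °C, stopped with 2 mM PMSF and ultracentrifuged. Pellets were run on SDS-PAGE and immunoblotted with anti-PrP Fab W226, with ECL detection. Densitometry gave PK-resistant PrPSc over total PrP, with untreated set to 100%. Three independent experiments.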
A general note: In western blotting, separated proteins are transferred to a membrane and probed.

For series [3], the species on record is Mus musculus. The experiment in a line: Antiprion activity against mouse prion protein RML infected mouse ScN2a cells assessed as proteinase K-resistant PrPSc level at 1 uM incubated for 5 days followed by proteinase K digestion by Western blot method relative to control. Put shortly: as §2
Series [4] in a line: Cytotoxicity against mouse ScN2a cells assessed as cell viability at 0.1 uM after 5 days by MTT assay relative to control. It is filed as cell-based. The note with it: read-out: Activity. Put shortly:
(§3)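 ScN2a cells were seeded in MEM at 2.5×10^4 cells/mL and allowed to settle for 2 h. Compounds (DMSO stock, diluted in EtOH then medium) were added at 0.1, 1 and 10 μM for 5 days at 37 °C under 5% CO2. MTT (5 mg/mL) was applied for 3 h and solubilized with DMSO/2-propanol. Plates were read at 570/690 nm. Viability is given as % of untreated control, mean ± SD of three independent experiments.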
(In general: Tetrazolium assays rely on reduction of a dye to a coloured formazan, in cell work by metabolically active cells.)

Series [5] is described as follows: Cytotoxicity against mouse ScN2a cells assessed as cell viability at 10 uM after 5 days by MTT assay relative to control. Particulars: read-out: Activity. Type of series: cell-based. Put shortly:
as §3

Series [6] is described as follows: Antiprion activity against mouse prion protein RML infected mouse ScGT1 cells assessed as reduction in proteinase K-resistant PrPSc level incubated for 7 days followed by proteinase K digestion by ELISA. Particulars: ScGT1, 168 h.
Series [7] is described as follows: Cytotoxicity against mouse ScN2a cells assessed as cell viability at 1 uM after 5 days by MTT assay relative to control. It is filed as cell-based. The note with it: read-out: Activity. In outline: as §3
For series [8], the species on record is Mus musculus. The experiment in a line: Binding affinity to proteinase K sensitive cellular prion protein in mouse N2A cells incubated for 8 mins by fluorescence confocal microscopic method. Type of series: cell-based. Put shortly:
as §1

The test system of the next series is N2a. As to the kind of experiment: Effect on cellular prion protein level in mouse N2A cells up to 10 uM incubated for 5 days by Western blot method. It is filed as functional, cell-based. In outline: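 Non-infected N2a cells were treated at 0.1, 1 and 10 μM for 5 days. Lysates (50 µg protein, no PK digestion) were immunoblotted with anti-PrP Fab W226. PrPC was normalized to actin, with untreated controls set to 100%. Done in triplicate.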

The species entered for series [9] is Mus musculus. As to the kind of experiment: Antiprion activity against mouse prion protein RML infected mouse ScN2a cells assessed as proteinase K-resistant PrPSc level at 0.1 uM incubated for 5 days followed by proteinase K digestion by Western blot method relative to control. Put shortly: as §2

Calls of active or inactive are those of the source. The calls are words filed in the database; no cut-off is given here.

In general, IC50 refers to the concentration at which inhibition is half-maximal.

Turning to `Cc1ccc2c(c1)sc(-c1ccc(N(C)C)cc1)[n+]2C`, in the series listed under Mus musculus [1], the outcome was Active.
Regarding `COC1=CC2=NC(N/N=C/c3ccnc4ccccc34)=C3CC=CN3C2C=C1` (stereo unspecified), the Activity in the series listed under Mus musculus [2] stood at 9%; in the series listed under Mus musculus [3], 35%; in the series listed under Mus musculus [9] it was 76%. Besides, the result in the series filed under Mus musculus [1] was Active. For the same compound, the viability at 120 h, 0.1 µM in series [4] came out at 107%. Also, in [5], the viability at 120 h, 10 µM worked out at 83.3%. Moreover, the IC50 in series [6] turned out to be 1600 nM. Also, the viability at 120 h, 1 µM in series [7] was 96.3%. Also, the outcome in the series filed under Mus musculus [8] and with N2a was inactive.

The values above are taken from ChEMBL document CHEMBL3994584, “Identification of novel fluorescent probes preventing PrPSc replication in prion diseases” (Eur J Med Chem, 2017).
